Measured values reported in publication PMC7658073 (Clinical Pharmacokinetics, 2020).
Where two headings read alike, the source gives them in different places.

Experiments:
CYP2B6 = assay: CYP induction in cultured human hepatocytes: CYP2B6; assay type: in vitro ADME; details: three donors, up to 10,000 μg/L (23.5 µM)
CYP3A4 = assay: CYP induction in cultured human hepatocytes: CYP3A4; assay type: in vitro ADME; details: one of the three donors
OATP1B1 = target: T1, OATP1B1 (Homo sapiens, UniProt Q9Y6L6); assay: Substrate properties towards OATP1B1; assay type: in vitro ADME
T1 sequence (Q9Y6L6 1-691): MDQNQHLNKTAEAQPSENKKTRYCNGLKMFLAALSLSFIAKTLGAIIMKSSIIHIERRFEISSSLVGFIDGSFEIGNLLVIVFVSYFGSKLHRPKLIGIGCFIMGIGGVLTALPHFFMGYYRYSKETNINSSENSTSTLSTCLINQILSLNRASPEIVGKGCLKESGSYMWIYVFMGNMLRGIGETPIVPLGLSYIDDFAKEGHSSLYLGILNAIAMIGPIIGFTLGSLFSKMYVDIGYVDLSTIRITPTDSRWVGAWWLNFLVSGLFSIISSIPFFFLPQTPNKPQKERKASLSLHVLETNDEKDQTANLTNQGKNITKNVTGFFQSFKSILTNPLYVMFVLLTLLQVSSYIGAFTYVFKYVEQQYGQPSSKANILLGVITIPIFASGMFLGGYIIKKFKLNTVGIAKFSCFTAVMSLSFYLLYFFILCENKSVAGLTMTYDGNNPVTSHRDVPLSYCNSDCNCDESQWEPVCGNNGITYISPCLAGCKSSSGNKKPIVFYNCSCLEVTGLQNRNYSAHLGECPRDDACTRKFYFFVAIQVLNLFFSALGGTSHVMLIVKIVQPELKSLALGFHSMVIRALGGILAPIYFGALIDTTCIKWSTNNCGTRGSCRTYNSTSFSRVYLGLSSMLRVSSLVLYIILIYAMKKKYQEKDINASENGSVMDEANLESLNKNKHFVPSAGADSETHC

CYP1A2 = assay: CYP induction in cultured human hepatocytes: CYP1A2; assay type: in vitro ADME; details: three donors, up to 10,000 μg/L (23.5 µM)
[1] = cited from earlier work
OAT3 = target: T2, OAT3 (Homo sapiens, UniProt Q8TCC7); assay: Inhibitory potency towards OAT3; assay type: in vitro ADME
T2 sequence (Q8TCC7 1-542): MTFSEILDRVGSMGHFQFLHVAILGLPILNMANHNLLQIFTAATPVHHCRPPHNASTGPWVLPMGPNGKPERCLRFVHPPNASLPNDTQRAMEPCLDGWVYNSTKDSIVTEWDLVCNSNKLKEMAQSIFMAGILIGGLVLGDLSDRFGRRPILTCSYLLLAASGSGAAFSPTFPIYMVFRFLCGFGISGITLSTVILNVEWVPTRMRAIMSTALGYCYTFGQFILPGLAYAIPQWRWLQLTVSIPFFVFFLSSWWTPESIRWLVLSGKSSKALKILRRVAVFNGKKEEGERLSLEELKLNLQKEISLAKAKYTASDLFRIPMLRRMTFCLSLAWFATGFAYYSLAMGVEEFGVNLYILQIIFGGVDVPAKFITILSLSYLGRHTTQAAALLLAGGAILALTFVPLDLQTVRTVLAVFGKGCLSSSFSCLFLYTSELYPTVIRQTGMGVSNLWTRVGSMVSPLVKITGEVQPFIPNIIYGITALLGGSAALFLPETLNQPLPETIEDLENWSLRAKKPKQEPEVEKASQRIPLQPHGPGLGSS

[2] = target: T3, organic cation transporter 2 (Homo sapiens, UniProt O15244); assay: Inhibitory potency towards OCT2; assay type: in vitro ADME
T3 sequence (O15244 1-555): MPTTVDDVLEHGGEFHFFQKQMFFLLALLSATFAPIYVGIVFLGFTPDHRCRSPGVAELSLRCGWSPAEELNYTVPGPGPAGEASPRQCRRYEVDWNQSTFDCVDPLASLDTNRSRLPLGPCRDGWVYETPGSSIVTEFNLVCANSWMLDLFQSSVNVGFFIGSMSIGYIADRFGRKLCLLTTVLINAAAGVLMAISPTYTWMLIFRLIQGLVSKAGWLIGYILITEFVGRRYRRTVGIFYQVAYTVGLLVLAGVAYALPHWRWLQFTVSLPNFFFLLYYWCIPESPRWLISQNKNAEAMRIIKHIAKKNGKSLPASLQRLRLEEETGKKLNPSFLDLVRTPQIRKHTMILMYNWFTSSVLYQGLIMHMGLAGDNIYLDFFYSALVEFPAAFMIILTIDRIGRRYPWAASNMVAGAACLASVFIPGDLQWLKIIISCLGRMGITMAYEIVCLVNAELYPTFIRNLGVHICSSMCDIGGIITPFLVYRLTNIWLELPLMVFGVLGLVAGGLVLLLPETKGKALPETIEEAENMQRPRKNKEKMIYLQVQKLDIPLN

[3] = Phase I DDI study with aspirin; assay type: in vivo, human; details: with aspirin 500 mg vs vericiguat 15 mg SD alone, fasting
[4] = Phase I DDI study with omeprazole and magnesium/aluminum hydroxide; assay type: in vivo, human
How it was run: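 Randomized, open-label, three-fold crossover in healthy men. Test compound 5 mg single oral dose given fasting: alone; with omeprazole 40 mg QD for 5 days (pre- and co-dosed); or with a single 10 mL magnesium hydroxide 600 mg/aluminum oxide 900 mg antacid.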

UGT2B4 = target: T4, UGT2B4 (Homo sapiens, UniProt P06133); assay: Inhibitory potency towards UGT isoforms: UGT2B4; assay type: in vitro ADME
T4 sequence (P06133 24-528): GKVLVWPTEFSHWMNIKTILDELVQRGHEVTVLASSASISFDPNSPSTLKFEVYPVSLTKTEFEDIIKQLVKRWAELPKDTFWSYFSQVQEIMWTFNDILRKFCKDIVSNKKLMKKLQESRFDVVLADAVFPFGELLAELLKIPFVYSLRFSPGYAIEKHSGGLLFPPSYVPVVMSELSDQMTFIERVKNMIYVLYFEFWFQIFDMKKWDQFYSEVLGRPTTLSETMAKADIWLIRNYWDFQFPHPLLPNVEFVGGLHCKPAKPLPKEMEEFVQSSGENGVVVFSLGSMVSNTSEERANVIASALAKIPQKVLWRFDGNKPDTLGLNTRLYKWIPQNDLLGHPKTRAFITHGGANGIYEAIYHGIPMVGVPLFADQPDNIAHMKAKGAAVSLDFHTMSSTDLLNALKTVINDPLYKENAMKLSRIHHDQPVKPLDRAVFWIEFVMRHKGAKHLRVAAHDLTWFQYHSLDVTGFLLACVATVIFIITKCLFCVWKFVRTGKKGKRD

[5] = pre- and co-administration of omeprazole vs vericiguat alone

Q: Which results are given for `COC(=O)Nc1c(N)nc(-c2nn(Cc3ccccc3F)c3ncc(F)cc23)nc1N` [Vericiguat]?
A: Induction of CYP2B6 (CYP2B6): no significant induction; CYP3A4 mRNA induction relative to rifampicin [positive control] response (CYP3A4; highest tested concentration): 4%; Increase in CYP3A4 messenger RNA (CYP3A4; highest tested concentration 10,000 μg/L (23.5 µM)): 2.7 fold; Substrate of OATP1B1 (OATP1B1): not a substrate; Induction of CYP1A2 (CYP1A2): no significant induction; Increase in AUC after administration with food compared to without ([1]; vericiguat alone): approximately 44%; Increase in Cmax after administration with food compared to without ([1]; vericiguat alone): ~41%; Geometric coefficient of variation in AUC ([1]; with food): 19%; Oral bioavailability ([1]; with food): 93%; Geometric coefficient of variation in AUC ([1]; without food): 41%; IC50 (OAT3): > 5 µM; IC50 [2]: > 5 µM; AUC of vericiguat, point estimate of treatment ratio [3]: 0.949; Cmax of vericiguat, point estimate of treatment ratio [3]: 0.933; Reduction in the bioavailability of vericiguat ([4]; co-administration in fasting conditions of omeprazole (40 mg once daily) and magnesium/aluminum hydroxide (600/900 mg) relative to vericiguat alone): about 30%; Reduction of AUC of vericiguat [4, 5]: 32%; Reduction of Cmax of vericiguat [4, 5]: 49%; Cmax of vericiguat, point estimate of treatment ratio ([4]; with omeprazole 40 mg QD vs vericiguat 5 mg SD alone, fasting): 0.504; IC50 (UGT2B4): > 50 µM
